Reference: ChEMBL document CHEMBL1914423, “New imidazo[2,1-b]thiazole derivatives: synthesis, in vitro anticancer evaluation, and in silico studies” (Eur J Med Chem, 2011)

Columns and labels:
Format in all cases: functional
MDA-MB-231 = test: Anticancer activity against human MDA-MB-231 cells after 48 hrs by SRB assay; details: MDA-MB-231, 48 h
Summary of the method: (§1)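 NCI five-dose screen. Cells in RPMI 1640 with 5% FBS and 2 mM L-glutamine, seeded at 5000–40,000 cells/well according to doubling time, then pre-incubated 24 h at 37 °C in 5% CO2. Drugs dissolved in DMSO, five concentrations by 10-fold or 1/2-log dilution. Cells fixed with TCA, SRB-stained, A515 read. IC50 solved from [(Ti−Tz)/(C−Tz)]×100 = 50.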

Malme-3M = test: Anticancer activity against human MALME-3M cells after 48 hrs by SRB assay; summary of the method: as §1
ACHN = test: Anticancer activity against human ACHN cells after 48 hrs by SRB assay; summary of the method: as §1
COLO 205 = test: Anticancer activity against human COLO205 cells after 48 hrs by SRB assay; details: COLO 205, 48 h; summary of the method: as §1
SF-295 = test: Anticancer activity against human SF295 cells after 48 hrs by SRB assay; details: SF-295, 48 h
SK-MEL-28 = test: Anticancer activity against human SK-MEL-28 cells after 48 hrs by SRB assay; details: SK-MEL-28, 48 h
SN12C = test: Anticancer activity against human SN12C cells after 48 hrs by SRB assay
[1] = Anticancer activity against human Hs 578T cells after 48 hrs by SRB assay; summary of the method: as §1
KM12 = test: Anticancer activity against human KM12 cells after 48 hrs by SRB assay; details: KM12, 48 h; summary of the method: as §1
T47D = test: Anticancer activity against human T47D cells after 48 hrs by SRB assay
Summary of the method: (§2)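 NCI-60 five-dose mode: cells in RPMI 1640 with 5% FBS and 2 mM glutamine, plated at 5000–40,000 cells/well, and preincubated 24 h, with time-zero plates TCA-fixed. Drug given at five concentrations (10-fold or ½-log serial dilutions). Cold TCA fixation 60 min at 4 °C, SRB stain, Tris solubilization, A515. IC50 taken where [(Ti−Tz)/(C−Tz)]×100 = 50.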

NCI-H460 = test: Anticancer activity against human NCI-H460 cells after 48 hrs by SRB assay; details: NCI-H460, 48 h
HT-29 = test: Anticancer activity against human HT-29 cells after 48 hrs by SRB assay; details: HT-29, 48 h; summary of the method: as §1
NCI/ADR-RES = test: Anticancer activity against human NCI/ADR-RES cells after 48 hrs by SRB assay
SK-MEL-2 = test: Anticancer activity against human SK-MEL-2 cells after 48 hrs by SRB assay; details: SK-MEL-2, 48 h
MDA-MB-435 = test: Anticancer activity against human MDA-MB-435 cells after 48 hrs by SRB assay; details: MDA-MB-435, 48 h; summary of the method: as §1
M14 = test: Anticancer activity against human M14 cells after 48 hrs by SRB assay; details: M14, 48 h; summary of the method: as §1
CAKI-1 = test: Anticancer activity against human Caki1 cells after 48 hrs by SRB assay; details: CAKI-1, 48 h; summary of the method: as §1
CCRF-CEM = test: Anticancer activity against human CCRF-CEM cells after 48 hrs by SRB assay; summary of the method: as §1
NCI-H322M = test: Anticancer activity against human NCI-H322M cells after 48 hrs by SRB assay
HCT-116 = test: Anticancer activity against human HCT116 cells after 48 hrs by SRB assay; details: HCT-116, 48 h; summary of the method: as §1
HOP-62 = test: Anticancer activity against human HOP62 cells after 48 hrs by SRB assay; details: HOP-62, 48 h; summary of the method: as §1
UACC-62 = test: Anticancer activity against human UACC62 cells after 48 hrs by SRB assay; details: UACC-62, 48 h; summary of the method: as §2
HL-60(TB) = test: Anticancer activity against human HL-60(TB) cells after 48 hrs by SRB assay; details: HL-60, 48 h
Summary of the method: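 NCI-60 five-dose screen. Cells grown in RPMI 1640 with 5% FBS and 2 mM L-glutamine, seeded at 5000–40,000 cells/well, and held 24 h at 37 °C and 5% CO₂ before drug. DMSO stocks were diluted into five concentrations (10-fold or ½-log steps). Settled suspension cells were fixed with cold TCA, SRB-stained, and read at 515 nm. […] was taken where [(Ti−Tz)/(C−Tz)]×100 = 50.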

HCT-15 = test: Anticancer activity against human HCT15 cells after 48 hrs by SRB assay; details: HCT-15, 48 h; summary of the method: as §1
HOP-92 = test: Anticancer activity against human HOP92 cells after 48 hrs by SRB assay; details: HOP-92, 48 h; summary of the method: as §1
NCI-H522 = test: Anticancer activity against human NCI-H522 cells after 48 hrs by SRB assay; details: NCI-H522, 48 h
U-251 = test: Anticancer activity against human U251 cells after 48 hrs by SRB assay; details: U-251, 48 h; summary of the method: as §2
OVCAR-3 = test: Anticancer activity against human OVCAR3 cells after 48 hrs by SRB assay; details: OVCAR-3, 48 h
[2] = read-out: LC50 (the source's name)

With O=C(NCCNc1nccc(-c2c(-c3cccc(O)c3)nc3sccn23)n1)Nc1cccc(C(F)(F)F)c1 the GI50 (MDA-MB-231) was 3.52 µM, the TGI (MDA-MB-231) was 12.3 µM and the CC50 (MDA-MB-231; [2]) was > 100 µM. For the same compound, the GI50 (Malme-3M) was 2090 nM, the TGI (Malme-3M) was 7.3 µM and the CC50 (Malme-3M; [2]) was 50.7 µM. The GI50 (ACHN) was 5.79 µM, the TGI (ACHN) was 45.7 µM and the CC50 (ACHN; [2]) was > 100 µM. The GI50 (COLO 205) was 3.36 µM, the TGI (COLO 205) was 12 µM and the CC50 (COLO 205; [2]) was 59.5 µM. The GI50 (SF-295) was 4.16 µM, the TGI (SF-295) was 29.7 µM and the CC50 (SF-295; [2]) was > 100 µM. The GI50 (SK-MEL-28) was 2680 nM, the TGI (SK-MEL-28) was 10 µM and the CC50 (SK-MEL-28; [2]) was 62.2 µM. The GI50 (SN12C) was 3.42 µM, the TGI (SN12C) was 20 µM and the CC50 (SN12C; [2]) was > 100 µM. For the same compound, the GI50 [1] was 3.56 µM, the TGI [1] was 17.8 µM and the CC50 [1, 2] was > 100 µM. For the same compound, the GI50 (KM12) was 2780 nM, the TGI (KM12) was 6.98 µM and the CC50 (KM12; [2]) was 29.9 µM. For the same compound, the GI50 (T47D) was 6.52 µM, the TGI (T47D) was 25.6 µM and the CC50 (T47D; [2]) was 97.1 µM. It also gave a GI50 (NCI-H460) of 4.79 µM, an LC50 (NCI-H460) of 83.5 µM and a TGI (NCI-H460) of 20.8 µM. For the same compound, the GI50 (HT-29) was 3.45 µM, the TGI (HT-29) was 10.8 µM and the CC50 (HT-29; [2]) was 49.9 µM. For the same compound, the GI50 (NCI/ADR-RES) was 26.9 µM, the TGI (NCI/ADR-RES) was > 100 µM and the CC50 (NCI/ADR-RES; [2]) was > 100 µM. It also gave a GI50 (SK-MEL-2) of 2800 nM, a TGI (SK-MEL-2) of 6.07 µM and a CC50 (SK-MEL-2; [2]) of 36 µM. For the same compound, the GI50 (MDA-MB-435) was 2040 nM, the TGI (MDA-MB-435) was 4.94 µM and the CC50 (MDA-MB-435; [2]) was 41 µM. For the same compound, the GI50 (M14) was 1790 nM, the TGI (M14) was 3.39 µM and the CC50 (M14; [2]) was 6.41 µM. For the same compound, the GI50 (CAKI-1) was 14.2 µM, the TGI (CAKI-1) was 50.5 µM and the CC50 (CAKI-1; [2]) was > 100 µM. For the same compound, the GI50 (CCRF-CEM) was 3.25 µM, the TGI (CCRF-CEM) was 13.7 µM and the CC50 (CCRF-CEM; [2]) was > 100 µM. The GI50 (NCI-H322M) was 6.13 µM, the TGI (NCI-H322M) was 26 µM and the CC50 (NCI-H322M; [2]) was > 100 µM. It also gave a GI50 (HCT-116) of 3.58 µM, a TGI (HCT-116) of 11.5 µM and a CC50 (HCT-116; [2]) of 74.3 µM. It also gave a GI50 (HOP-62) of 8.33 µM, an LC50 (concentration killing 50% of starting cells) (HOP-62) of 61 µM and a TGI (HOP-62) of 23.4 µM. It also gave a GI50 (UACC-62) of 1940 nM, a TGI (UACC-62) of 6.51 µM and a CC50 (UACC-62; [2]) of 28.2 µM. For the same compound, the GI50 (HL-60(TB)) was 2850 nM, the LC50 (HL-60(TB)) was > 100 µM and the TGI (HL-60(TB)) was 6.03 µM. The GI50 (HCT-15) was 4.26 µM, the TGI (HCT-15) was 24.1 µM and the CC50 (HCT-15; [2]) was > 100 µM. For the same compound, the GI50 (HOP-92) was 2190 nM, the TGI (HOP-92) was 9.38 µM and the CC50 (HOP-92; [2]) was > 100 µM. For the same compound, the GI50 (NCI-H522) was 2110 nM, the TGI (NCI-H522) was 5 µM and the CC50 (NCI-H522; [2]) was 20.9 µM. The GI50 (U-251) was 4.95 µM, the TGI (U-251) was 23.6 µM and the CC50 (U-251; [2]) was > 100 µM. It also gave a GI50 (OVCAR-3) of 5.52 µM, a TGI (OVCAR-3) of 22.7 µM and a CC50 (OVCAR-3; [2]) of 87.3 µM.
